One assay has as its system B16. Description: Inhibition B16 melanoma cell monolayer proliferation. The format is functional, cell-based. The note with it: Mus musculus. The method, boiled down:
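Mouse B16 melanoma cells grown as monolayers with continuous 72-h exposure to compound. IC50 is the concentration that inhibits proliferation by 50%.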

Another assay addresses Tubulin alpha chain (Sus scrofa, UniProt P02550). Description: Displacement of 5.8 uM [3H]-oncodazole from homogeneous tubulin. The method, boiled down: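 Equilibrium binding to soluble, homogeneous tubulin, measured by displacement of 5.8 μM [³H]oncodazole. IC50 (μM) is the concentration that displaces the label, given as mean ± SEM.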
Assay [1] relates to Mus musculus. As to the kind of experiment: In vivo Maximum tolerated dose in syngeneic B6D2F1 female mice bearing ip implanted P388 leukemia. In kind it is functional. The procedure, abridged: (§1)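 Female B6D2F1 mice given ip implants of 10⁶ P388 leukemia cells. Drug given ip on days 1-5 after implantation at 320-20 mg/kg per day; maximally tolerated dose reported in mg/kg per day. Percent increase in lifespan taken at that dose from median survival time versus untreated controls. Under 25% increase counts as negative.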

The test system of assay [2] is Mus musculus. Description: In vivo percent increase in life span at Maximum tolerated dose in syngeneic B6D2F1 female mice bearing ip implanted P388 leukemia; Negative. The format is functional. The method, boiled down:
as §1

In assay [3] the test system is Mus musculus. Description: In vivo percent increase in life span at Maximum tolerated dose in syngeneic B6D2F1 female mice bearing ip implanted P388 leukemia. The format is functional. The method, boiled down:
as §1

Assay [4] relates to Mus musculus. Description: Compound was tested in vivo for percent increase in life span at Maximum tolerated dose in syngeneic B6D2F1 female mice bearing intraperitoneally implanted P388 leukemia (exp 2). The format is functional. The method, boiled down:
as §1

The IC50 is the point on the concentration scale where inhibition reaches its midpoint. Higher therefore signals a need for much substance. By MTD is commonly meant the largest dose that counted as tolerated. Low readings indicate poorer tolerability, high ones better tolerability. One may read the ILS as the gain in survival time of treated over control animals, in per cent. A lower ILS goes with little gain in survival.

SMILES strings stand for the structures. Where only a bound is given, the exact number is not on record here.

Sequence of Tubulin alpha chain (P02550 whole entry, looked up): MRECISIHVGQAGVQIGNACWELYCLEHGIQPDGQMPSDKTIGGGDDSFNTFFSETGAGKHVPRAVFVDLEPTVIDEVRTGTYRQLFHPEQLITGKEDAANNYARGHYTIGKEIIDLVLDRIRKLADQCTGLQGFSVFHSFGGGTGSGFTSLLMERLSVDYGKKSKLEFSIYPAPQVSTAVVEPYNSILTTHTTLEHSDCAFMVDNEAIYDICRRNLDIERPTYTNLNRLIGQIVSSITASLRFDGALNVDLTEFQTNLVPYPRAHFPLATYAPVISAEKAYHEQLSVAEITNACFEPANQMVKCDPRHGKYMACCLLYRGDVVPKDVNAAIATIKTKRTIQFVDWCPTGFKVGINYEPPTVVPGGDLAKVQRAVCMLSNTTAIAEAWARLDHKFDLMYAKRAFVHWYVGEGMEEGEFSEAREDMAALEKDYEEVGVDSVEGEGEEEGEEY

With `COC(=O)Nc1nc2cc(C(=O)c3cc(CO)cs3)ccc2[nH]1`, the IC50 with B16 came out at 1.8 µM; at Tubulin alpha chain it was 22 µM.
With `COC(=O)Nc1nc2cc(C(=O)c3cc(CC(=O)O)cs3)ccc2[nH]1`, the IC50 in the assay on B16 was determined as 2 µM; on Tubulin alpha chain, 442 µM. In the assay on Mus musculus [1], this compound returned an MTD of 80 mg/kg. The ILS in the assay with Mus musculus [2] was under 25%.
As for `CCCOC(=O)Nc1nc2cc(C(=O)c3cccs3)ccc2[nH]1`, in the assay with B16, the IC50 is 0.5 µM. In the assay on Mus musculus [1], this compound yielded an MTD of over 320 mg/kg. Besides, the ILS in the assay with Mus musculus [2] is under 25%.
The compound `COC(=O)Nc1nc2cc(C(=O)c3cccs3)ccc2n1C` came in with an IC50 in the assay with B16 of 20 µM. In addition, in the assay on Mus musculus [1], the MTD amounted to 160 mg/kg. The compound also yielded an ILS in the assay with Mus musculus [2] of under 25%.
`COC(=O)Nc1nc2cc(C(=O)c3ccc(C)s3)ccc2[nH]1`: the IC50 with B16 was 10 µM. This compound showed an MTD in the assay with Mus musculus [1] of 160 mg/kg. In the assay on Mus musculus [2], this compound came in with an ILS of under 25%.
Taken in the same sequence, the figures for `COC(=O)Nc1nc2cc(C(=O)c3cccs3)ccc2n1CCN` were 30 µM, 80 mg/kg and under 25%.
For the compound `COC(=O)Nc1nc2ccc(C(=O)c3cc(C([N+]#N)C(F)(F)F)cs3)cc2[nH]1` (centres undefined), the IC50 in the assay on B16 stood at 0.14 µM; at Tubulin alpha chain, 8.3 µM.
Consider `COC(=O)Nc1nc2cc(C(=O)c3cc(C)cs3)ccc2[nH]1`, for which the IC50 with B16 amounted to 0.1 µM; on Tubulin alpha chain, 17.6 µM. In addition, the MTD with Mus musculus [1] was 80 mg/kg. The ILS with Mus musculus [3] is given as 95%.
In the assay with B16, `COC(=O)Nc1nc2cc(C(=O)c3cccs3)c(C)cc2[nH]1` displayed an IC50 of 8 µM. Moreover, in the assay on Mus musculus [1], the MTD is over 320 mg/kg. Also, the increase in lifespan (ILS) in the assay with Mus musculus [2] is recorded as under 25%.
As for `COC(=O)N(C)c1nc2cc(C(=O)c3cccs3)ccc2[nH]1`, the IC50 with B16 stood at 50 µM. The compound also came in with a maximum tolerated dose (MTD) with Mus musculus [1] of 40 mg/kg. The ILS with Mus musculus [2] is given as under 25%.
Consider `COC(=O)Nc1nc2cc(C(=O)c3cc(CC#N)cs3)ccc2[nH]1`, for which the figures for the IC50 in the assay with B16 and on Tubulin alpha chain were 0.02 µM and 2.9 µM, respectively. The compound also registered an MTD in the assay on Mus musculus [1] of 160 mg/kg. Besides, the ILS with Mus musculus [3] and in the assay with Mus musculus [4] was 80% each time.
In the case of `COC(=O)Nc1nc2cc(C(=O)c3cc(CNC(=O)OC(C)(C)C)cs3)ccc2[nH]1`, the IC50 in the assay with B16 worked out at 0.5 µM; at Tubulin alpha chain it was 23.3 µM. In the assay on Mus musculus [1], this compound registered an MTD of 160 mg/kg. In the assay with Mus musculus [2], this compound came in with an ILS of under 25%.
With `COC(=O)Nc1nc2cc(C(=O)c3cc(CC(=O)OC(C)(C)C)cs3)ccc2[nH]1`, the IC50 in the assay with B16 came out at 0.07 µM; on Tubulin alpha chain, 7.5 µM. In the assay on Mus musculus [1], this compound came in with a maximal tolerated dose (MTD) of 160 mg/kg. The compound further returned an ILS in the assay on Mus musculus [3] of 105%.
At Tubulin alpha chain, `COC(=O)Nc1nc2ccc(C(=O)c3cc(COC(=O)c4ccccc4)cs3)cc2[nH]1` displayed an IC50 of 1.95 µM.
As to `COC(=O)Nc1nc2cc(C(=O)c3cc(C(=O)C(F)(F)F)cs3)ccc2[nH]1`, the IC50 with B16 amounted to 0.14 µM; on Tubulin alpha chain, 16 µM.
Take `COC(=O)Nc1nc2cc(C(=O)c3cccs3)ccc2n1CCCCN`: in the assay with B16, the IC50 came to 30 µM. The compound further displayed an MTD in the assay with Mus musculus [1] of 80 mg/kg. Also, the ILS in the assay on Mus musculus [2] was under 25%.
On to `CCOC(=O)Cc1csc(C(=O)c2ccc3[nH]c(NC(=O)OC)nc3c2)c1`, for which the values for the IC50 with B16 and on Tubulin alpha chain were 0.02 µM and 0.88 µM, respectively. The maximum tolerated dose (MTD) in the assay with Mus musculus [1] amounted to 80 mg/kg. Besides, the ILS in the assay with Mus musculus [3] and in the assay with Mus musculus [4] was 55% in each case.
Turning to `COC(=O)Nc1nc2cc(C(=O)c3cccs3)ccc2n1CCNC(=O)OCc1ccccc1`, the IC50 in the assay with B16 was found to be 20 µM.
In the case of `COC(=O)Nc1nc2c(C)c(C(=O)c3cccs3)ccc2[nH]1`, the results for the half-inhibitory concentration (IC50) in the assay on B16 and at Tubulin alpha chain were 4 µM and 106 µM, respectively. For the same compound, the MTD in the assay with Mus musculus [1] is 40 mg/kg. For the same compound, the ILS with Mus musculus [2] is under 25%.
As to `CCOC(=O)Nc1nc2cc(C(=O)c3cccs3)ccc2[nH]1`, in the assay with B16, the IC50 is 0.2 µM. The MTD in the assay with Mus musculus [1] is 160 mg/kg. For the same compound, the ILS in the assay on Mus musculus [2] is under 25%.
Taken in the same sequence, the figures for `COC(=O)Nc1nc2cc(C(=O)c3cc(CC(=O)NCCN)cs3)ccc2[nH]1` were over 70 µM, 80 mg/kg and under 25%.
Turning to `COC(=O)Nc1nc2cc(C(=O)c3cc(CN)cs3)ccc2[nH]1`, the IC50 in the assay on B16 is 2 µM; at Tubulin alpha chain, 120 µM. The compound also displayed an MTD in the assay with Mus musculus [1] of 20 mg/kg. Moreover, the ILS with Mus musculus [2] is recorded as under 25%.
In the case of `COC(=O)Cc1csc(C(=O)c2ccc3[nH]c(NC(=O)OC)nc3c2)c1`, the IC50 is 0.04 µM in the assay with B16 and 5 µM at Tubulin alpha chain. The compound further showed an MTD in the assay with Mus musculus [1] of 30 mg/kg. This compound gave an ILS in the assay with Mus musculus [3] of 65%.
As for `COC(=O)Nc1nc2c(C)cc(C(=O)c3cccs3)cc2[nH]1`, the half-inhibitory concentration (IC50) in the assay with B16 worked out at 0.06 µM; on Tubulin alpha chain, 0.86 µM. The compound also returned an MTD in the assay with Mus musculus [1] of 30 mg/kg. For the same compound, the ILS with Mus musculus [3] is recorded as 45%; in the assay with Mus musculus [4] it was 50%.
Consider `CC(C)OC(=O)Nc1nc2cc(C(=O)c3cccs3)ccc2[nH]1`, for which the IC50 with B16 was found to be 0.2 µM; on Tubulin alpha chain, 14 µM. Further, in the assay on Mus musculus [1], the MTD worked out at 320 mg/kg. Moreover, the ILS with Mus musculus [3] turned out to be 45%; in the assay with Mus musculus [4], 30%.
`COC(=O)Nc1nc2cc(C(=O)c3cc(CC(=O)OCc4ccccc4)cs3)ccc2[nH]1` had an IC50 at Tubulin alpha chain of 5.2 µM.
In turn, `COC(=O)Nc1nc2cc(C(=O)c3sccc3C)ccc2[nH]1` registered an IC50 in the assay with B16 of 2 µM. This compound had an MTD in the assay with Mus musculus [1] of over 320 mg/kg. The ILS with Mus musculus [2] is recorded as under 25%.
Take `COC(=O)Nc1nc2cc(C(=O)c3cccs3)ccc2[nH]1` [NOCODAZOLE]: the IC50 was determined as 0.1 µM in the assay with B16 and 5.7 µM at Tubulin alpha chain. The compound further registered an MTD with Mus musculus [1] of 80 mg/kg. Also, the ILS in the assay on Mus musculus [3] is reported as 75%.
`COC(=O)Nc1nc2ccc(C(=O)c3cccs3)cc2n1C` [NOCODOZOLE] had an IC50 in the assay with B16 of 40 µM. In the assay on Mus musculus [1], this compound came in with an MTD of over 320 mg/kg. The compound further registered an ILS in the assay with Mus musculus [2] of under 25%.

Source of the values: ChEMBL document CHEMBL1124613, “Synthesis, tubulin binding, antineoplastic evaluation, and structure-activity relationship of oncodazole analogues” (J Med Chem, 1989).
